GRIN3A LBD mod: modulators (binders) of human NR3A ligand-binding domain; NR3A LBD differential scanning fluorimetry, Tm shift; 0% = protein alone, 100% = glycine-bound protein; AID 1259313; hit rate 2.5% among 340,000; Tm shift relative to glycine control, % at 25 µM;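 active means melting temperature shift of at least 10% of the positive control shift, at one fixed dose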
MPTP block: inhibitors of mitochondrial permeability transition pore; isolated mouse mitochondria, Ca2+ swelling absorbance, 30 min; inhibition, % at 10 µM; hit rate 1.4% among 360,000;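 active means inhibition of 50% or more, scaled per plate between neutral and stimulator controls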
procasp7 counter: activates human procaspase-7, counter-screen for procaspase-3 activators. P55210. recombinant procaspase-7, Ac-DEVD-pNA absorbance 405 nm; D23A/D198A/D206A triple mutant, cannot self-cleave; scale: DMSO 0, 5 µM enzyme 100. activation, % at 8.5 µM. hit rate 0.093% among 330,000;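 active means percent activation above the screen-wide mean plus 3 SD, cut at about 25% in these data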
Target sequence (P55210 whole entry D23A/D198A/D206A): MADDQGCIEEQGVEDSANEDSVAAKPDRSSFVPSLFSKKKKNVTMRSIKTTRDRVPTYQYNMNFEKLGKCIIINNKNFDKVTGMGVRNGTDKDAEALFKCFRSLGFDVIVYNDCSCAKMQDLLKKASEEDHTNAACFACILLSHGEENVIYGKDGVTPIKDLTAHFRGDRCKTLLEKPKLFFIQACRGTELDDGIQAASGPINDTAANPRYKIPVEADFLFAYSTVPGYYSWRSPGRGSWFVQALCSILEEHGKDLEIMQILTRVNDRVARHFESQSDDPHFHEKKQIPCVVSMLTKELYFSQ
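Replicates: singlicate. Assay system: Procaspase-7 triple mutant (PC-7 D3A). Signal: 405 nm absorbance of p-nitroaniline. Times: 1 h preincubation, 2 h reaction. Buffer or medium: Zinc-free HEPES pH 7.4 with 300 mM NaCl, 0.01% Triton X-100. Also added: DEVD-pNA substrate. Benchmarks: DMSO wells as 0%, DMSO with 5 µM added PC-7 as 100%.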
procasp3 activ: procaspase-3 (human) activation; P42574; recombinant procaspase-3 D3A, Ac-DEVD-pNA absorbance 405 nm; activation, % at 8.5 µM; hit rate 0.11% among 330,000; AID 463141;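 active means activation above the mean of all tested compounds plus 3 SD, cut at about 21% in these data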
Target sequence (P42574 whole entry D9A/D28A/D175A): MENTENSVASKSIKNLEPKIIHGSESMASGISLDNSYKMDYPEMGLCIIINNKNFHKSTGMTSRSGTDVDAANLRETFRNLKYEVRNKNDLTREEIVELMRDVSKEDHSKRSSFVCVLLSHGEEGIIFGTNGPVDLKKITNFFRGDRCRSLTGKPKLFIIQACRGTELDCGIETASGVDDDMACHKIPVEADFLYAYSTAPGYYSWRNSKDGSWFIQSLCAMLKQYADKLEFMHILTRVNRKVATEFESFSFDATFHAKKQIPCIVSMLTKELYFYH
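Technique: 405 nm absorbance of p-nitroaniline, reads at 0 and 120 min; Test system: Procaspase-3 D3A mutant; Incubation: 1 h enzyme-compound preincubation, then 2 h substrate reaction, 25 °C; Repeats: singlicate, each compound tested once; Benchmarks: low control DMSO wells, high control DMSO plus 5 µM PC-3 D3A.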
aDG glyco up: alpha-DG glycosylation activation; Pro5-aDG cells, alpha-DG glycosylation AlphaScreen (IIH6); 0% Pro5, 100% B10-LARGE cell signal; hit rate 0.22% among 360,000; activation, % at 10 µM; AID 624168;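 active means activation of at least 8% versus controls, or a plate z-score of at least 8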;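 further: Pro5 are CHO cells carrying HIG-tagged alpha-DG that lacks glycosylation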
Of the large screens only hits and unclear results are named; the others gave an inactive call. Rows were chosen to be rich in hits. Some 3.7% of all compounds tested hit in one or more screens of this group.

O=C(Nc1cc(C(F)(F)F)ccc1N1CCOCC1)C1Cc2ccccc2CN1C(=O)c1ccco1 (configuration not stated)	none
CC(OC(=O)c1ccc(NS(=O)(=O)c2cccs2)cc1)C(=O)N(C)C1CCCCC1 (configuration not stated)	none
COc1cc(N/N=C(\C)c2ccc(O)c(C)c2)nc(-c2ccccc2)n1	GRIN3A LBD mod 22
O=C(Nc1cccc(C(=O)Nc2ccccc2C(=O)O)c1)c1cccc(Cl)c1	GRIN3A LBD mod 14
Clc1cccc(CNc2ccn3nc(-c4cccc(OCc5ccccc5)c4)cc3n2)c1	none (no result: GRIN3A LBD mod, procasp7 counter, procasp3 activ)
CC1(C)C(=O)CC[C@@]2(C)[C@H]1CC[C@@]1(C)CC3=C(CC[C@@H]12)[C@@]1(C)CCC(=O)C(C)(C)[C@@H]1CC3	none (no result: GRIN3A LBD mod, MPTP block, aDG glyco up)
Cc1ccc(Oc2ccc(-c3nc(N)nc(N)n3)cc2)cc1C	GRIN3A LBD mod 14
COc1ccc(C(=O)Nc2ccncc2)c(OC)c1	none
NS(=O)(=O)c1ccc(NC(=S)N2CCN(Cc3ccc(Cl)c(Cl)c3)CC2)cc1	GRIN3A LBD mod 25.4
COc1ccccc1OCCCOc1c(C)cc(C)cc1Br	GRIN3A LBD mod 16
O=C(CCCc1c[nH]c2ccccc12)Nc1ccc2ccccc2c1	GRIN3A LBD mod 24
CCOc1ccc(NC(=O)c2ccc(NC(=S)NC3CC3)cc2)cc1	GRIN3A LBD mod 30.9
CC(C)(C)NC(=O)NC(=O)Cn1ccsc1=N	none
CSc1cccc(NC(=O)Nc2nc3c(C)cccc3s2)c1	GRIN3A LBD mod 17.8
CCc1cc2cccc(C)c2nc1SCC(=O)Nc1cc(C)on1	none
COc1ccc(Cl)cc1S(=O)(=O)NC(C)C(=O)NCCN1CCOCC1 (configuration not stated)	none (no result: procasp7 counter, procasp3 activ)
CC(C)c1ccc(NC(=O)CN(C)C2=NS(=O)(=O)c3ccccc32)cc1	none (no result: GRIN3A LBD mod, procasp7 counter, procasp3 activ)
CC1=C(C(=O)N(C(C)C)C(C)C)CC(CC(=O)NC(c2ccccc2)c2ccccc2)C(=O)N1Cc1ccc(C(C)(C)C)cc1 (configuration not stated)	none (no result: GRIN3A LBD mod, procasp7 counter, procasp3 activ)
O=C(O)c1ccc(N=Nc2c(O)ccc3ncccc23)cc1	GRIN3A LBD mod 12
C=CCN1C=C/C(=C\C=C(C#N)C#N)c2ccccc21	none
CC(=O)Nc1ccc(S(=O)(=O)N(C)CC(=O)OCC(=O)N2CCCC2=O)cc1	GRIN3A LBD mod 17
O=c1c2ccccc2c(-c2ccc(O)cc2)nn1-c1cccc(C(F)(F)F)c1	GRIN3A LBD mod 25
NC(=O)CSc1nc2scc(-c3ccc(Cl)cc3)c2c(=O)n1Cc1ccccc1	GRIN3A LBD mod 13
O=C(C1CCCO1)N1N=C(c2ccc(Br)cc2)CC1c1ccco1 (configuration not stated)	GRIN3A LBD mod 16
Cc1ccc([N+](=O)[O-])cc1-c1ccc(/C=C(\C#N)c2[nH]nc(N)c2C#N)o1	GRIN3A LBD mod 17
Cc1cccc(NC(=O)c2c(F)c(F)c(F)c(F)c2F)c1	none
O=C(COC(=O)CCCSc1nc2ccccc2[nH]1)Nc1ccc(Cl)cc1	GRIN3A LBD mod 16
Cc1c(C2Nc3ccccc3C(=O)N2O)cnn1C (configuration not stated)	GRIN3A LBD mod 611
CCOc1ccc(C(=O)NC(=S)Nc2ccc(NC(=O)c3ccco3)cc2)cc1[N+](=O)[O-]	GRIN3A LBD mod 41
Cc1ccc(CN2CCN(CC(=O)N=Nc3c(O)[nH]c4ccccc34)CC2)cc1	GRIN3A LBD mod 20
CCOCCOC(=O)c1[nH]c2c(c1C)C(=O)CC(c1cccs1)C2 (configuration not stated)	none
CCOc1ccc(C(=O)Nc2ccc3c(c2)OCCO3)cc1OC	none
O=C(Nc1ccc(S(=O)(=O)Nc2nccs2)cc1)c1cc(-c2ccccc2)nc2ccccc12	GRIN3A LBD mod 11
O=C(CN1CCOCC1)Nc1cccc(C(F)(F)F)c1	none
O=C(Nc1ccc(Cl)cc1C(F)(F)F)C(Sc1nnc(-c2cccs2)o1)c1ccccc1 (configuration not stated)	GRIN3A LBD mod 22
COc1cc(NS(=O)(=O)N2CCCC2)cc(OC)c1OC	GRIN3A LBD mod 15.1
O=C(O)c1ccc(NC(=S)NC(=O)c2cncc(Br)c2)cc1	none
CCOc1ccccc1NC(=O)c1cc(=O)[nH]c2ccc(S(=O)(=O)N3CCOCC3)cc12	none
CNc1nc(N/N=C/c2ccc([N+](=O)[O-])cc2)nc(Nc2ccccc2)n1	GRIN3A LBD mod 30
O=C(Nc1cccc(NC(=O)c2ccc([N+](=O)[O-])o2)c1)c1ccco1	none
CCn1cc(CNC(=O)c2cc(COc3ccc(F)cc3Cl)on2)cn1	GRIN3A LBD mod 116
N#Cc1c(N)nc2c(c1-c1ccncc1)CCCC2	none
COc1ccc(-c2c(C#Cc3ccsc3)c3cc(-c4cccc5[nH]ccc45)ccc3n2C)cc1	none
N#Cc1c(N)[nH]c2ccc(Sc3ccccc3)cc12	GRIN3A LBD mod 109 (no result: procasp7 counter, procasp3 activ)
O=C(N/N=C/c1ccc(OC(=O)c2ccco2)cc1)c1ccccn1	GRIN3A LBD mod 14
CN(CCCNC(=O)c1cn(C)c2ccc(S(=O)(=O)N(C)C)cc2c1=O)c1ccccc1	GRIN3A LBD mod 18
CCCCn1nnnc1C(c1ccccc1)N1CCN(c2ccc(C)cc2)CC1 (configuration not stated)	none (no result: GRIN3A LBD mod, procasp7 counter, procasp3 activ)
CC(Oc1cccc(Cl)c1)C(=O)Nc1cc(S(=O)(=O)N2CCOCC2)ccc1N1CCCC1 (configuration not stated)	none
CCc1ccc2c(c1)C(=O)c1ccccc1C2=O	GRIN3A LBD mod 18
Cc1ccc2nc(-c3sc4nc(C)cc(C)c4c3N)[nH]c2c1	GRIN3A LBD mod 15.2
Cc1ccnc(Nc2cccnc2)n1	none (no result: GRIN3A LBD mod, procasp7 counter, procasp3 activ)
O=C(O)c1cc(NC(=O)c2ccc3c(c2)C(=O)N(Cc2ccccc2)C3=O)cc(C(=O)O)c1	GRIN3A LBD mod 14.1
COc1cnn(-c2ccc(Br)cc2)c(=O)c1SCc1ccccc1	GRIN3A LBD mod 15.4
COC(=O)[C@]1(C)N[C@H](CN(C)C(=O)Nc2ccccc2)[C@@H]2C(=O)N(C)C(=O)[C@@H]21	GRIN3A LBD mod 12.7
Nc1c(N=Nc2cccc(Cl)c2)c(=O)[nH]n1-c1ccccc1	none
Cc1cc2nc(-c3ccc(Cl)cc3)c(Cc3ccsc3)n2c(C)c1Br	none (no result: GRIN3A LBD mod, procasp7 counter, procasp3 activ)
C/C(=N\Nc1cc(-c2ccccc2)nc(-c2ccccc2)n1)c1ccc(O)c(C)c1	GRIN3A LBD mod 28
Cc1ccc(S(=O)(=O)N(C)CC(=O)NCCCn2nc(C)cc2C)cc1	GRIN3A LBD mod 13
COc1ccc([C@H]2[C@H](C(=O)OC(C)(C)C)N3N=Cc4ccccc4C3C23C(=O)c2ccccc2C3=O)c(OC)c1 (some centres not stated)	none
CSc1ccccc1OCc1cc(C(=O)NCCN2CCCc3ccccc32)no1	GRIN3A LBD mod 11.9
COC(=O)Nc1nc(-c2ccccc2)c(C(=O)c2ccccc2)s1	none
CCc1nc2ccc(C(=O)NCc3cccs3)cn2c1N(CC)CCN(C)C	none (no result: GRIN3A LBD mod, procasp7 counter, procasp3 activ)
CC(C)=CCc1c2c(c3occ(-c4ccc(O)c(O)c4)c(=O)c3c1O)C=CC(C)(C)O2	GRIN3A LBD mod 27 (no result: procasp7 counter, procasp3 activ)
Cc1cccc(NC(=O)c2cccc(NS(=O)(=O)c3ccc(Cl)cc3)c2)c1	GRIN3A LBD mod 12.0

Bioassay records as filed in PubChem BioAssay.
